Experimental data published in ChEMBL document CHEMBL1821661, “Design, synthesis, and biological evaluation of pyrazolopyrimidine-sulfonamides as potent multiple-mitotic kinase (MMK) inhibitors (part I)” (Bioorg Med Chem Lett, 2011).

Assays:
K562 = assay: Cell cycle arrest in human K562 cells assessed as accumulation of cells at G2/M phase after 24 hrs using propidium iodide by flow cytometry; format: functional, cell-based; settings: K562, 24 h, read-out: IC50
In short: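 2 × 10⁴ K562 cells were exposed to varying compound concentrations for 24 h. Cells were stained with propidium iodide (50 µg/ml) in PBS containing 1% sodium citrate and 0.1% Triton X-100, and 5000 events were collected by flow cytometry. Cycle data were modelled by the Watson method. The minimum arrest concentration was taken where the G2:M peak ratio exceeded 1.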

[1] = molecular target: Cyclin-dependent kinase 1/cyclin B1 (Homo sapiens, UniProt P06493); assay: Inhibition of CDK1/Cyclin B assessed as phosphorylation of Z-lyte Peptide at […] by FRET assay; format: protein-complex assay
In short: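 Z-lyte FRET kinase assay. Kinase was at 3 nM final with a coumarin/fluorescein-labelled synthetic peptide substrate and ATP. Development-step cleavage of non-phosphorylated peptide disrupts FRET. % phosphorylation was calculated from the coumarin:fluorescein emission ratio, read at 445–520 nm. EC50s were obtained by curve fitting.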

Aurora kinase A = molecular target: T1, Aurora kinase A (Homo sapiens, UniProt O14965); assay: Inhibition of Aurora kinase A assessed as phosphorylation of Lats2 substrate at […] by FRET assay
T1 sequence (O14965 whole entry): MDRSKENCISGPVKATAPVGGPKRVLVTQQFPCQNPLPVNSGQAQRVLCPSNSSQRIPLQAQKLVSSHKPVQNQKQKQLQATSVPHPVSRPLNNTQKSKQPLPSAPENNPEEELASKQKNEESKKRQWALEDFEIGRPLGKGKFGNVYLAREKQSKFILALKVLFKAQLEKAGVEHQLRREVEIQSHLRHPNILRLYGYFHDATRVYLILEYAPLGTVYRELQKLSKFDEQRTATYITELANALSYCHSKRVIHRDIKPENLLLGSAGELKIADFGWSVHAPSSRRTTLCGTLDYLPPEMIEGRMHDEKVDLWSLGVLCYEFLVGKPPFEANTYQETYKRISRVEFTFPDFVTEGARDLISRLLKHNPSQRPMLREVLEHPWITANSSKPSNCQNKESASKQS

HCT-116 [2] = assay: Cytotoxicity against human HCT116 cells assessed as growth inhibition at 0.01 to 10 uM after 5 days by MTS assay; format: functional, cell-based; settings: HCT-116, 120 h
[3] = Efflux ratio of permeability in human Caco2 cells; format: ADME, cell-based; settings: Caco-2
In short: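 Caco-2 bidirectional transport, passage 25–50, in HBSS/25 mM HEPES/1% DMSO after a 30 min pre-incubation at 37 °C. Compound was dosed apically (A–B) or basolaterally (B–A) and incubated 2 h at 37 °C with gentle shaking.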

hERG (KCNH2) = hERG (KCNH2) (Homo sapiens, UniProt Q12809); assay: Inhibition of human ERG up to 10 uM by patch clamp method
[4] = Hepatic blood flow in rat liver microsomes assessed as compound remaining at 1.0 uM pre incubated for 5 mins at pH 7.4 by LC/MS/MS analysis; format: ADME, Microsome; settings: read-out: QH
In short: (§1)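 Liver microsomes at 1 mg/mL protein in 50 mM potassium phosphate, pH 7.4, with 2.5 mM NADPH. Compound was used at 1.0 µM final and pre-incubated 5 min at 37 °C before NADPH started the reaction. Samples were taken at 0, 5 and 30 min, quenched in acetonitrile, and filtered. Results are expressed as %Q_h (hepatic blood flow).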

Cytochrome P450 2D6 = Cytochrome P450 2D6 (Homo sapiens, UniProt P10635); assay: Inhibition of CYP2D6 using a fluorescent probe 3-[2-(N,N-diethyl-N-methylamino)ethyl]-7-methoxy-4methylcoumarin; format: ADME
In short: (§2)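 Fluorescent-probe CYP inhibition assay. Probes: 7-methoxy-4-trifluoromethylcoumarin for 2C9; 3-[2-(N,N-diethyl-N-methylamino)ethyl]-7-methoxy-4-methylcoumarin for 2D6.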

Cytochrome P450 1A2 = molecular target: T2, Cytochrome P450 1A2 (Homo sapiens, UniProt P05177); assay: Inhibition of CYP1A2; format: ADME
T2 sequence (P05177 whole entry): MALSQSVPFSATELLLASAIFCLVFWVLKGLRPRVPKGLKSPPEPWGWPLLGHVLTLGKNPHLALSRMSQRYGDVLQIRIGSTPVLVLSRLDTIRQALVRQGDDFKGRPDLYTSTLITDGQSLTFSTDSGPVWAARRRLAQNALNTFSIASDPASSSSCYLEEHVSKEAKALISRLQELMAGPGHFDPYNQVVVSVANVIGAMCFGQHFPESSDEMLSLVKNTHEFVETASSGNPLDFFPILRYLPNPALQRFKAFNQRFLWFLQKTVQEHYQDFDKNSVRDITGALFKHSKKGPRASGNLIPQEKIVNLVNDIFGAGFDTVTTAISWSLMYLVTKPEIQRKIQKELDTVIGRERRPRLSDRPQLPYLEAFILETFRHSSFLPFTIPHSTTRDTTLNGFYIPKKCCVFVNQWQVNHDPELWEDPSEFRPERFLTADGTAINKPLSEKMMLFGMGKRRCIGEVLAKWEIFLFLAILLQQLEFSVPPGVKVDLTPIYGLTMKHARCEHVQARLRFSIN

[5] = Hepatic blood flow in human liver microsomes assessed as compound remaining at 1.0 uM pre incubated for 5 mins at pH 7.4 by LC/MS/MS analysis; format: ADME, Microsome; settings: read-out: QH; in short: as §1
Cytochrome P450 3A4 [6] = molecular target: T3, Cytochrome P450 3A4 (Homo sapiens, UniProt P08684); assay: Inhibition of CYP3A4 using a fluorescent probe 7-benzyloxyquinoline; format: ADME
Mus musculus = assay: Toxicity in nu/nu mouse xenografted with human HCT116 cells assessed as change in body weight at 15 to 30 mg/kg, […]; format: organism-based, HCT-116; parameters: dose 15-30 mg/kg, route intraperitoneal; settings: in vivo, ip, 504 h
HCT-116 [7] = assay: Antitumor activity against human HCT116 cells xenografted in nu/nu mouse assessed as tumor growth inhibition at 15 to 30 mg/kg, ip for 21 days relative to control; format: functional; settings: dose mg/kg 15-30, route intraperitoneal
[8] = Hepatic blood flow in mouse liver microsomes assessed as compound remaining at 1.0 uM pre incubated for 5 mins at pH 7.4 by LC/MS/MS analysis; format: ADME, Microsome; settings: read-out: QH; in short: as §1
Cytochrome P450 3A4 [9] = molecular target: T3, Cytochrome P450 3A4; assay: Inhibition of CYP3A4 using a fluorescent probe 7-benzyloxy-4(trifluoromethyl)-coumarin; format: ADME
Cytochrome P450 2C19 = Cytochrome P450 2C19 (Homo sapiens, UniProt P33261); assay: Inhibition of CYP2C19; format: ADME
Cytochrome P450 2C9 = Cytochrome P450 2C9 (Homo sapiens, UniProt P11712); assay: Inhibition of CYP2C9 using a fluorescent probe 7-methoxy-4-trifluoromethylcoumarin; format: ADME; in short: as §2
[10] = Apparent permeability from apical to basolateral side of the human Caco2 cells after 2 hrs; format: ADME, cell-based; settings: Caco-2
In short: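 Caco-2 cells, passage 25–50, were grown on transwell inserts. They were washed and pre-incubated 30 min at 37 °C in HBSS with 25 mM HEPES and 1% DMSO. Compound was added to the apical chamber and apical-to-basolateral transport was measured after 2 h at 37 °C with gentle shaking.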

T3 sequence (P08684 whole entry): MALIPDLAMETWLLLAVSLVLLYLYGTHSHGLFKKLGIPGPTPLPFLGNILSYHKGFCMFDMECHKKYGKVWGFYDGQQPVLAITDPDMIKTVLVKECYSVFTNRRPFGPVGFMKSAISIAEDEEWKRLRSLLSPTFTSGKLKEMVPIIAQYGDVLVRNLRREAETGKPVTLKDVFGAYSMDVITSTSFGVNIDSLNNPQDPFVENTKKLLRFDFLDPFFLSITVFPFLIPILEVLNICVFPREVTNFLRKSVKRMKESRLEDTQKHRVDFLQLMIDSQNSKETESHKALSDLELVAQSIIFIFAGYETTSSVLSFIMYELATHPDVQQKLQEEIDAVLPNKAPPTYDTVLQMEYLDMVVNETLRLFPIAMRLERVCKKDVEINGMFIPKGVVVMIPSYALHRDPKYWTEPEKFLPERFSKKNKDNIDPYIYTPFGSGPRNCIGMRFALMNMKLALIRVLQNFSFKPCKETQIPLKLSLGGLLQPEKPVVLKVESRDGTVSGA
Cyclin-dependent kinase 1/cyclin B1, sequence (P06493 whole entry): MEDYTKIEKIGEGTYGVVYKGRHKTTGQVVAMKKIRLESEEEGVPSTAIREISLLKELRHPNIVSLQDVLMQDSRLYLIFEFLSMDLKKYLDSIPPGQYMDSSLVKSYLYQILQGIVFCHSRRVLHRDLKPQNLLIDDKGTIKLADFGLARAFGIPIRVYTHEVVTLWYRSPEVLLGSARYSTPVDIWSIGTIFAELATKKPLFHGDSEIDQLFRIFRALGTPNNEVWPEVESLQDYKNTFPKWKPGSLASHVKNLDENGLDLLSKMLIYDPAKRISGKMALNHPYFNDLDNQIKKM
Cyclin-dependent kinase 1/cyclin B1, sequence (P14635 whole entry, further chain): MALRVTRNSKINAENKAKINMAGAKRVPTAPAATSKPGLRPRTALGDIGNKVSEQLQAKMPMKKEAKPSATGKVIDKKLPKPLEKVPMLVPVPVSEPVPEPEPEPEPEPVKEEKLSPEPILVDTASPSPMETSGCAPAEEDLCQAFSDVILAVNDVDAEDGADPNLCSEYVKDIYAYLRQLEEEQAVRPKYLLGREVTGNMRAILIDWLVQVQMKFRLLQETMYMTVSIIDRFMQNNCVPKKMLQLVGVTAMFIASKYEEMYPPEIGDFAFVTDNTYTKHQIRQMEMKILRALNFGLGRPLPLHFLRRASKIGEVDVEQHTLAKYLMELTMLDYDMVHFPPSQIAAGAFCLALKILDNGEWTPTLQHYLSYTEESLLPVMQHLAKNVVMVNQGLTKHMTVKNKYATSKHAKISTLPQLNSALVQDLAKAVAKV
hERG (KCNH2), sequence (Q12809 whole entry): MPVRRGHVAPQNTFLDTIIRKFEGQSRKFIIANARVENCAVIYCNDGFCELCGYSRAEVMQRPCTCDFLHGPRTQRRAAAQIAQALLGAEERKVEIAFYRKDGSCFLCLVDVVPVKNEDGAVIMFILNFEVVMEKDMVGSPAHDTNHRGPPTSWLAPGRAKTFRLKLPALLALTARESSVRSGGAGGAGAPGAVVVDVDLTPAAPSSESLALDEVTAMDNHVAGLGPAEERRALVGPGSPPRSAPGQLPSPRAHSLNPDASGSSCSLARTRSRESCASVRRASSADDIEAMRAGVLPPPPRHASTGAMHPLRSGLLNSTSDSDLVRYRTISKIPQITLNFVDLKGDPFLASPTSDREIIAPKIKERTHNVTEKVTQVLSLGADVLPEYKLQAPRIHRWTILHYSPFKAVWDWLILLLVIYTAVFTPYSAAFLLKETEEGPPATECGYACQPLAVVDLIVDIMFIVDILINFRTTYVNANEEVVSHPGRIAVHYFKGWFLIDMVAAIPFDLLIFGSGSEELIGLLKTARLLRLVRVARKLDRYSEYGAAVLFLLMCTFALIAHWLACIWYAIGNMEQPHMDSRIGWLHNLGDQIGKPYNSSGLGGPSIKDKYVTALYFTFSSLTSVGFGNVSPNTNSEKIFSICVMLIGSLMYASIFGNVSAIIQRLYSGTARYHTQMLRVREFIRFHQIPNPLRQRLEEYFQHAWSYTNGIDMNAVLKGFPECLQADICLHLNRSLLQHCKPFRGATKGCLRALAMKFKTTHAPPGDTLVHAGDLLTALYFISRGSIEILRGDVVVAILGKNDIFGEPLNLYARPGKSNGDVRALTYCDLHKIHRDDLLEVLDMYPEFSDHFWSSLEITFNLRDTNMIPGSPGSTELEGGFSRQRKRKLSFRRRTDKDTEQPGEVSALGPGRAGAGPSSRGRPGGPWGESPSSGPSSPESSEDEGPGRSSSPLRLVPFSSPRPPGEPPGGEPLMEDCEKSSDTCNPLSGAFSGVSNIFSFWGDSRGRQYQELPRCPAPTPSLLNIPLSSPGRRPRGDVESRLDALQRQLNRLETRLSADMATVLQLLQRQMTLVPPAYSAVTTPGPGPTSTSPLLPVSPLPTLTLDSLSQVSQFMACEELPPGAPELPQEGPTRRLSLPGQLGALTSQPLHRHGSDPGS
Cytochrome P450 2C19, sequence (P33261 whole entry): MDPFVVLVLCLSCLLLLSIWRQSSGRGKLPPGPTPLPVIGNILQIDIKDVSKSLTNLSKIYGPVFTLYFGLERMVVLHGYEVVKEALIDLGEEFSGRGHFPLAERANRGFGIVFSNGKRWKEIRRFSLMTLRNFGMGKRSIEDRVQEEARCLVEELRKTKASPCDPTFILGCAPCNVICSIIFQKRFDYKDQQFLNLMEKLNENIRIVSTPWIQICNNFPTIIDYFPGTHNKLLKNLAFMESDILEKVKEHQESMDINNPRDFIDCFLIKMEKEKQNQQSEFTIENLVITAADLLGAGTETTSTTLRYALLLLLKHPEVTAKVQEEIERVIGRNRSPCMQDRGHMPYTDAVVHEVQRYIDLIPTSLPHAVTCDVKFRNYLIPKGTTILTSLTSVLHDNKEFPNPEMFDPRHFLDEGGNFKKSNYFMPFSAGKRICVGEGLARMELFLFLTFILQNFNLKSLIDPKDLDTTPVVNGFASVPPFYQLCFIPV
Cytochrome P450 2D6, sequence (P10635 whole entry): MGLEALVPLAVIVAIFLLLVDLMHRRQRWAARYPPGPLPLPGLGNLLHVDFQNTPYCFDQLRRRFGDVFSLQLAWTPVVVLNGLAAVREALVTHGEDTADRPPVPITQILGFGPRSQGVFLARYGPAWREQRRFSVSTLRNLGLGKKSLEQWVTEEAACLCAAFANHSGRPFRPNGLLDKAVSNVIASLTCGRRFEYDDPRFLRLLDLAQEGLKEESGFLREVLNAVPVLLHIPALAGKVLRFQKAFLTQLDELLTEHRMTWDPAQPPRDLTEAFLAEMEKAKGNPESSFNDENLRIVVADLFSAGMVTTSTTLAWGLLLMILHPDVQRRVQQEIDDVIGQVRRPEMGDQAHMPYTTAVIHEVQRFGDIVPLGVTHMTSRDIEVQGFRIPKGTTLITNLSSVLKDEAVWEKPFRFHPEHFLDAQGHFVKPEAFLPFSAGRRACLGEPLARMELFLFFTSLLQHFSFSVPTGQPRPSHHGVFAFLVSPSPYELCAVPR
Cytochrome P450 2C9, sequence (P11712 whole entry): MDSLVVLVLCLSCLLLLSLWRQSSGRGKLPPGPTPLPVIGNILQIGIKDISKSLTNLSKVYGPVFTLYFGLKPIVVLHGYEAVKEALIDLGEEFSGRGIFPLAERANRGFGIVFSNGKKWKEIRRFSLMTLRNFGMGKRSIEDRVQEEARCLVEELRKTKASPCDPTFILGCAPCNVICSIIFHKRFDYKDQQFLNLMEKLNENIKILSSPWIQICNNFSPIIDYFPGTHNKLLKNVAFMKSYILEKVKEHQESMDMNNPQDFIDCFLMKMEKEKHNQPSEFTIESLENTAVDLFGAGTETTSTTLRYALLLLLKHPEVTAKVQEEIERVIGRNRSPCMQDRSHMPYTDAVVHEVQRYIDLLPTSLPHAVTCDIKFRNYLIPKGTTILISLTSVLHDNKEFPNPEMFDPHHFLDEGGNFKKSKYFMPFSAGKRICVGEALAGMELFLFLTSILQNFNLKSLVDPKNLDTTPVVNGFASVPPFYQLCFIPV

SMILES: CS(=O)(=O)N(CCN1CCOCC1)c1ccc(Nc2ncc3cnn(C4CCCCCC4)c3n2)cn1
- Minimum G2/M arrest concentration (K562): 2000 nM
- IC50 [1]: 0.031 µM
- IC50 (Aurora kinase A): 0.15 µM
- IC50 (HCT-116 [2]): 0.5 µM

SMILES: CS(=O)(=O)N(Cc1ccncc1)c1ccc(Nc2ncc3cnn(C4CCCCCC4)c3n2)cn1
- Minimum G2/M arrest concentration (K562): 300 nM
- IC50 [1]: 0.013 µM
- IC50 (Aurora kinase A): 0.095 µM
- IC50 (HCT-116 [2]): 0.32 µM

SMILES: CS(=O)(=O)N(c1ccc(Nc2ncc3cnn(C4CCCCCC4)c3n2)nc1)S(C)(=O)=O
- Minimum G2/M arrest concentration (K562): > 3000 nM
- IC50 [1]: > 10 µM
- IC50 (Aurora kinase A): > 10 µM

SMILES: CS(=O)(=O)N(CCN)c1ccc(Nc2ncc3cnn(C4CCCCCC4)c3n2)cn1
- Minimum G2/M arrest concentration (K562): 300 nM
- IC50 [1]: 0.003 µM
- IC50 (HCT-116 [2]): 0.119 µM

SMILES: CN(C)CCN(c1ccc(Nc2ncc3cnn(C4CCCCCC4)c3n2)cn1)S(C)(=O)=O
- Minimum G2/M arrest concentration (K562): 300 nM
- IC50 [1]: 0.01 µM
- IC50 (Aurora kinase A): 0.26 µM
- IC50 (HCT-116 [2]): 0.22 µM

SMILES: CS(=O)(=O)N(CCN)c1ccc(Nc2ncc3cnn(C4CCCCCC4)c3n2)cc1
- Minimum G2/M arrest concentration (K562): 100 nM
- IC50 [1]: 0.005 µM
- IC50 (Aurora kinase A): 0.02 µM
- IC50 (HCT-116 [2]): 0.06 µM

SMILES: CS(=O)(=O)N(CCN1CCOCC1)c1ccc(Nc2ncc3cnn(C4CCCCCC4)c3n2)cc1
- Minimum G2/M arrest concentration (K562): 100 nM
- efflux ratio [3]: 1.1
- inhibition at up to 10 uM (hERG (KCNH2)): 40%
- hepatic extraction ratio at 5 min, 1 µM [4]: 0.94
- IC50 [1]: 0.023 µM
- IC50 (Cytochrome P450 2D6): > 10 µM
- IC50 (Aurora kinase A): 0.014 µM
- IC50 (Cytochrome P450 1A2): > 10 µM
- hepatic extraction ratio at 5 min, 1 µM [5]: 0.95
- IC50 (Cytochrome P450 3A4 [6]): 0.04 µM
- Activity (Mus musculus): Non-toxic
- growth inhibition (GI) (HCT-116 [7]): 50%
- IC50 (HCT-116 [2]): 0.16 µM
- hepatic extraction ratio at 5 min, 1 µM [8]: 0.96
- IC50 (Cytochrome P450 3A4 [9]): 0.04 µM
- IC50 (Cytochrome P450 2C19): 0.03 µM
- IC50 (Cytochrome P450 2C9): 0.001 µM
- Papp A→B at 2 h [10]: 265 nm/s

SMILES: CS(=O)(=O)N(CCO)c1ccc(Nc2ncc3cnn(C4CCCCCC4)c3n2)cn1
- Minimum G2/M arrest concentration (K562): 300 nM
- IC50 [1]: 0.004 µM
- IC50 (Aurora kinase A): 0.11 µM
- IC50 (HCT-116 [2]): 0.145 µM

SMILES: CS(=O)(=O)N(CCO)c1ccc(Nc2ncc3cnn(C4CCCCCC4)c3n2)cc1
- Minimum G2/M arrest concentration (K562): 30 nM
- IC50 [1]: 0.005 µM
- IC50 (Aurora kinase A): 0.013 µM
- IC50 (HCT-116 [2]): 0.077 µM

SMILES: CC(C)N(c1ccc(Nc2ncc3cnn(C4CCCCCC4)c3n2)cc1)S(C)(=O)=O
- Minimum G2/M arrest concentration (K562): 300 nM
- IC50 [1]: 0.09 µM
- IC50 (Aurora kinase A): 0.005 µM
- IC50 (HCT-116 [2]): 0.24 µM

SMILES: CS(=O)(=O)N(CCCO)c1ccc(Nc2ncc3cnn(C4CCCCCC4)c3n2)cc1
- Minimum G2/M arrest concentration (K562): 100 nM
- IC50 [1]: 0.006 µM
- IC50 (Aurora kinase A): 0.006 µM
- IC50 (HCT-116 [2]): 0.078 µM

SMILES: CS(=O)(=O)N(CCCN1CCOCC1)c1ccc(Nc2ncc3cnn(C4CCCCCC4)c3n2)cc1
- Minimum G2/M arrest concentration (K562): 100 nM
- IC50 [1]: 0.005 µM
- IC50 (HCT-116 [2]): 0.17 µM

SMILES: CS(=O)(=O)N(CCN1CCCC1)c1ccc(Nc2ncc3cnn(C4CCCCCC4)c3n2)cn1
- Minimum G2/M arrest concentration (K562): 1000 nM
- IC50 [1]: 0.01 µM
- IC50 (Aurora kinase A): 0.35 µM
- IC50 (HCT-116 [2]): 0.125 µM

SMILES: CS(=O)(=O)N(Cc1ccncc1)c1ccc(Nc2ncc3cnn(C4CCCCCC4)c3n2)cc1
- Minimum G2/M arrest concentration (K562): 300 nM
- IC50 [1]: 0.023 µM
- IC50 (Aurora kinase A): 0.03 µM
- IC50 (HCT-116 [2]): 0.25 µM

SMILES: CS(=O)(=O)N(CCCN1CCCCC1)c1ccc(Nc2ncc3cnn(C4CCCCCC4)c3n2)cc1
- Minimum G2/M arrest concentration (K562): 100 nM
- IC50 [1]: 0.006 µM
- IC50 (Aurora kinase A): 0.009 µM
- IC50 (HCT-116 [2]): 0.092 µM

SMILES: CS(=O)(=O)Nc1ccc(Nc2ncc3cnn(C4CCCCCC4)c3n2)cn1
- Minimum G2/M arrest concentration (K562): 300 nM
- efflux ratio [3]: 1.5
- inhibition at up to 10 uM (hERG (KCNH2)): 6.5%
- hepatic extraction ratio at 5 min, 1 µM [4]: 0.3
- IC50 [1]: 0.007 µM
- IC50 (Cytochrome P450 2D6): > 10 µM
- IC50 (Cytochrome P450 1A2): > 10 µM
- hepatic extraction ratio at 5 min, 1 µM [5]: 0.39
- IC50 (Cytochrome P450 3A4 [6]): > 10 µM
- IC50 (HCT-116 [2]): 0.21 µM
- hepatic extraction ratio at 5 min, 1 µM [8]: 0.33
- IC50 (Cytochrome P450 3A4 [9]): > 10 µM
- IC50 (Cytochrome P450 2C19): > 10 µM
- IC50 (Cytochrome P450 2C9): > 10 µM
- Papp A→B at 2 h [10]: 201 nm/s
